Source: PubChem BioAssay
In the library only some 6% were active in any assay of this set; here they are far more common.
EphB4 antag: antagonists of human EphB4-ephrin-B2 interaction. P54760. EphB4 LBD / TNYL-RAW-Alexa532 peptide, fluorescence polarization. inhibition, % at 7 µM. 97,000 compounds, 0.15% hits;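 active means inhibition above the screen-wide mean inhibition plus 3 SD, cut at about 15% in these data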;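 further: 0% = DMSO wells and 100% = excess unlabeled TNYL-RAW peptide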
PostGolgi ctrl: inhibits growth of the yeast control strain; efflux-deficient yeast background strain, growth absorbance A615, 16 h; inhibition, % at 10 µM; 98,000 compounds, 5% hits; AID 738
PostGolgi yeast: growth inhibition of a yeast mutant, post-Golgi transport screen. inhibition, % at 10 µM. 98,000 compounds, 0.9% hits. post-Golgi transport phenotypic cell assay;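 further: yeast cells grown in 1536-well plates; yeast grown about 18 h at 30C before absorbance read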
Ecoli WT expand: blocks growth of wild type E. coli BW25113; 98,000 compounds, 0.15% hits; OD600 absorbance; growth inhibition, % at 100 µM;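 active means growth inhibition above about 50% at one test dose, limit read from the data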;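 further: growth measured after 20 h incubation at 37 °C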
Ecoli tolC: E. coli tolC mutant growth inhibition; 65,000 compounds, 2.2% hits; E. coli BW25113 tolC mutant growth, OD615; growth inhibition, % at 10 µM (by protocol); AID 573;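 active means growth inhibition at or above a cutoff equal to the mean over every tested compound plus 3 SD, cut at about 60% in these data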;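 further: growth measured after 20 h incubation at 37 °C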
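System: E. coli ΔtolC::kan strain BW25113; Buffer or medium: LB broth supplemented with 50 µg/mL kanamycin; Compound: 10 µM final, single dose; Incubation: bacterial growth with compound for 20 h at 37 °C; Signal: A615 absorbance measurement; Evaluation: growth inhibition in percent.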
Active calls of the source: *; . = no result shown. Unless noted, no stated cut-off is given here; in the data, active means inhibition above about 30%; inactive means the rest.

SMILES | EphB4 antag | PostGolgi ctrl | PostGolgi yeast | Ecoli WT expand | Ecoli tolC
Cc1onc(-c2ccccc2)c1C(=O)N1CCc2ccccc21 | -2.5 | 11.1 | 8.0 | 4.0 | 11.1
CCOc1ccc(C2C(C(=O)c3ccco3)=C(O)C(=O)N2Cc2cccnc2)cc1 (centres undefined) | -0.4 | 1.4 | -1.4 | -3.0 | 9.2
CC(C)(C)C1CCc2nc(NC(=O)Cc3cn4ccsc4n3)sc2C1 (centres undefined) | . | 46.2* | 0.3 | 4.0 | 58.4
O=C(CN1CCCN(S(=O)(=O)c2ccc(F)cc2)CC1)Nc1ccccc1Br | 5.0 | 40.9* | 7.8 | -26.0 | 49.4
Cc1c(Cl)c(C(F)(F)F)nn1CC(=O)N1CCSCC1 | -5.8 | -8.0 | 3.1 | 5.0 | 10.2
CCCn1c(SCC(=O)Nc2ccccc2N2CCCCC2)nc2c1c(=O)n(C)c(=O)n2C | -3.0 | 21.8 | 12.2 | -12.0 | 64.8*
CCS(=O)(=O)N1CCN(c2c(Cl)cccc2[N+](=O)[O-])CC1 | -5.0 | 4.6 | -3.7 | -3.0 | .
CCOc1cc(S(=O)(=O)n2cc(-c3ccc(F)cc3)c(N)n2)cc(OCC)c1OCC | -9.0 | 7.9 | 4.2 | -7.0 | 63.3*
CSc1ncccc1C(=O)OCc1ccccc1F | -12.6 | 35.9* | -4.5 | 8.0 | 3.5
CN(C)C(=O)CSc1nnc(C23CC4CC(CC(C4)C2)C3)o1 | 4.9 | 14.9 | 3.7 | 3.0 | -7.4
O=C(Oc1ccc2ccccc2c1Cl)N1CCCC1 | -4.9 | 7.1 | -8.8 | 12.0 | 60.9*
N#Cc1nc(COc2ccccc2)oc1N1CCN(Cc2ccccc2)CC1 | -7.7 | 5.5 | -5.2 | -16.0 | 66.7*
CCOC(=O)CSc1nc2ccccc2c(=O)n1Cc1ccco1 | . | 19.9 | 2.6 | 2.0 | 10.2
O=C1C2ON(c3ccc(Cl)cc3)C(c3ccco3)C2C(=O)N1c1ccccc1 (centres undefined) | -1.5 | 6.4 | -2.7 | -1.0 | -25.5
Cn1cc(S(=O)(=O)N2CCN(c3ccccc3)CC2)c(=O)n(C)c1=O | 15.9* | -3.7 | -1.5 | 6.0 | .
Cc1cccc(N=C2Sc3nc4c(C)c(C)ccc4cc3CN2CCN2CCOCC2)c1 | 3.4 | 97.5* | 45.8* | -1.0 | .
CC(C)(C)C1CCc2c(sc(NC(=O)c3cccs3)c2C(=O)N2CCCCC2)C1 (centres undefined) | -1.1 | -0.8 | 17.7 | 2.0 | .
CC(NC(=O)COc1ccccc1)C(c1ccccc1)N1CCN(C)CC1 (centres undefined) | . | -0.5 | -1.9 | -8.0 | -14.7
Nc1nc(-c2ccc3ccccc3c2)c(C2(O)C(=O)Nc3c(Br)cc(F)cc32)s1 (centres undefined) | -2.1 | 12.3 | -2.0 | -5.0 | .
Cc1cc2ncn(-c3ncnc4sc5c(c34)CCCC5)c2cc1C | -1.0 | 38.7* | -5.9 | -4.0 | .
O=S(=O)(NCc1ccccc1)c1cccs1 | -10.0 | 10.1 | -8.8 | 6.0 | .
CCCN(CC1CC1)C(=O)CSc1ncnc2sc(C)c(C)c12 | -7.3 | 36.5* | -5.9 | 1.0 | .
CCOC(=O)CSC1=C(C#N)C(c2ccccc2)C(C(C)=O)=C(C)N1 (centres undefined) | 1.4 | 6.3 | 4.0 | 5.0 | 41.1
O=c1cc(O)c2c(=O)n3c4c(cccc4c2o1)CCC3 | . | . | . | . | 95.8*
Cn1nnc2cc(C(=O)N3CCC(c4ccccc4)C3)ccc21 (centres undefined) | 6.8 | 20.1 | -5.4 | 3.0 | 0.6
SMILES | EphB4 antag | PostGolgi ctrl | PostGolgi yeast | Ecoli WT expand | Ecoli tolC
COCCn1c(N)c(C#N)c2nc3ccccc3nc21 | 1.3 | 0.0 | 1.6 | 8.0 | .
O=C(COC(=O)c1ccccc1Nc1ccc(SC(F)F)cc1)NCc1ccco1 | 4.1 | 32.3* | -3.8 | -5.0 | .
O=C(NCc1ccco1)c1ccccc1F | -3.9 | 18.1 | 18.3 | 4.0 | .
COc1ccc(CCN2C(=NC(=O)CCC(=O)O)SC3CS(=O)(=O)CC32)cc1 (centres undefined) | -10.0 | -1.2 | -6.0 | 1.0 | .
COc1cc(CN2C(=O)C(NC(=O)c3ccco3)(C(F)(F)F)C3=C2CC(C)(C)CC3=O)cc(OC)c1 (centres undefined) | -1.4 | 15.8 | 3.6 | -2.0 | .
O=C(Nc1cc(S(=O)(=O)N2CCOCC2)ccc1Cl)C(=O)c1c(-c2ccccc2)cc2ccccn12 | 2.5 | 100.3* | 92.8* | -10.0 | .
O=c1c2ccccc2nc(SCc2cccc(F)c2)n1Cc1ccco1 | -1.2 | 30.7* | 3.6 | -2.0 | 30.3
COC(=O)CSc1nc2ncccc2[nH]1 | -0.8 | 34.6* | 5.6 | -1.0 | .
COc1ccc(CNC(=O)c2ccc(=O)oc2)cc1OC | -2.3 | 4.3 | -4.0 | 2.0 | 2.5
CC1CN=C(N(C(=O)Nc2ccccc2)c2ccc(F)cc2)S1 (centres undefined) | 6.4 | 1.7 | -2.9 | 6.0 | .
CCC(=O)Nn1cnc2c(c1=O)C1(CCCCC1)Cc1ccccc1-2 | 4.7 | 30.9* | 3.2 | 12.0 | .
Cc1cc(C)cc(OC(=O)CS(=O)c2ccc(C(F)(F)F)cc2[N+](=O)[O-])c1 (centres undefined) | -4.7 | 35.2* | 12.9 | 3.0 | .
Cc1ccc(C(=O)Nc2sc3c(c2C(=O)O)CCCCC3)o1 | -0.9 | 13.7 | 9.7 | -8.0 | 19.8
O=S(=O)(NCCc1ccncc1)c1ccc(S(=O)(=O)N2CCCCCC2)cc1 | 1.7 | 3.6 | -0.5 | -14.0 | -10.3
Cc1ccc(Cl)cc1N1CCN(C(=O)CCS(=O)(=O)c2cccc3nonc23)CC1 | . | . | . | . | 60.6*
Cc1ccc(N2CCN(c3cc(C)nc4nc(C)nn34)CC2)c(C)c1 | . | . | . | . | 39.9
CC(=O)N(NC(=O)c1ccccc1Cl)C1CC(=O)N(c2ccc(C)cc2)C1=O (centres undefined) | -2.9 | 2.5 | -2.1 | -2.0 | .
Clc1ccc2nc(C3CCN(Cc4nnnn4C4CCCCC4)CC3)[nH]c2c1 | 0.5 | . | . | . | .
Cc1cc(N2CCN(C(=O)c3ccco3)CC2)nc(-c2ccccc2)n1 | . | . | . | . | 5.3
O=C(O)c1ccc(CSc2n[nH]c(-c3ccco3)n2)cc1 | 15.4* | 2.9 | 4.9 | -11.0 | -4.4
Cc1cc(Cl)ccc1Oc1cccc(C(=O)/C(C#N)=C/N(C)C)c1 | 0.4 | 65.2* | 4.6 | 0.0 | .
COc1ccc(-c2noc(CCCc3ccccc3)n2)cc1OC | -8.4 | 8.9 | -6.9 | -3.0 | 61.9*
COc1ccc(CCNC(=O)Cc2cc(OCc3ccccc3)c(OC)cc2[N+](=O)[O-])cc1OC | -4.7 | 15.6 | -6.7 | -3.0 | .
CCCCN(CC)S(=O)(=O)c1ccc(C(=O)Nc2nnc(-c3cccs3)o2)cc1 | 3.4 | 16.2 | -2.6 | -1.0 | 99.1*
N/C(Cc1ccc(Cl)cc1)=N\OC(=O)c1cccc2ccccc12 | 5.0 | 104.3* | 82.5* | 8.0 | .
SMILES | EphB4 antag | PostGolgi ctrl | PostGolgi yeast | Ecoli WT expand | Ecoli tolC
O=C(Nc1ccc(Cl)c(C(F)(F)F)c1)c1ccco1 | -3.8 | 21.5 | 0.3 | 30.0 | 98.3*
CCn1cc(C(=O)Nc2ccc(-n3cnnn3)c(OC)c2)c(=O)c2ccc(C)nc21 | 0.1 | -5.6 | -7.4 | -13.0 | -9.1
Cc1[nH]c2ccccc2c1C(=O)CSc1nc2ccccc2c(=O)n1CCCN1CCOCC1 | 0.5 | 36.4* | -0.2 | -11.0 | .
C/C(=N\NC(=O)c1[nH]c2c([N+](=O)[O-])cc(C)cc2c1-c1ccccc1)c1cccnc1 | 9.8 | 12.3 | 2.5 | 4.0 | .
O=C(NCCC1=CCCCC1)C(=O)NCc1ccccc1Cl | 2.7 | 33.8* | 1.3 | -1.0 | .
O=C(CSc1ccc(Cl)cc1)N1CCN(c2ccc([N+](=O)[O-])cc2Cl)CC1 | 4.5 | 77.7* | 81.8* | -22.0 | .
COC(=O)c1c(NC(=O)C2(C)Cc3ccccc3C(=O)O2)sc2c1CCCC2 (centres undefined) | -1.7 | 13.8 | -7.4 | -11.0 | .
CCOC(=O)c1cc2c(ccn2C)n1Cc1ccccc1C | 0.9 | 13.6 | 1.1 | -10.0 | 68.7*
